Read-outs that look alike come from different tables or passages of the source.

Data set [1] is classed as in vitro ADME, human. Particulars: EDTA whole blood, Simoa N3PA.
The conditions of data set [2]: cited from earlier work; for time from which levels in whole blood at RT started declining: different assays than used in this study.
Data set [3] in a line: Experiment 7: two-week intermediate storage in the fridge. It is filed as in vitro ADME, human. The settings on record: EDTA plasma, 2 weeks at −20°C before −80°C; six Aβ assays.
Data set [4] can be described thus: Experiment 8: aliquot freeze-thawing. It is filed as in vitro ADME, human. Particulars: EDTA plasma; for impact of sample freeze–thawing (up to four cycles) on values: six Aβ assays. The gist of the method:
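Human EDTA plasma subjected to repeated freeze–thaw was compared with reference aliquots (centrifuged 1800 × g at room temperature after 30 min standing at room temperature, aliquoted immediately, stored at −80°C). Each value was normalized to its reference as %recovery, and the group median per condition was taken. A median change >10% was deemed relevant. GFAP was measured with the pre-commercial Simoa Neurology 4-Plex E kit.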

For data set [5] the following is noted: cited from earlier work.
The conditions of data set [6]: cited from earlier work. The source holds these as a separate data set.

For the substance total tau [t‐tau], the “median recovery, tubes held at RT for 3 hours pending centrifugation” value in data set [1] (3 hours) is 83%. Moreover, the “median recovery, tubes held at RT for 24 hours pending centrifugation” value in data set [1] (24 hours) was 49%. For the same substance, the “time for which t‐tau was stable prior to centrifugation” value in data set [2] (other t‐tau assays) is “up to 6 hours”.
As to “Aβ42: endogenous amyloid beta 42 peptide measured in blood as Alzheimer's disease biomarker”, the “decrease of values after two‐week intermittent storage at −20°C” value in data set [3] is given as “did not”. For the same substance, the “impact of sample freeze–thawing (up to four cycles) on values” in data set [4] is reported as “did not impact”. In addition, the “time from which levels in whole blood at RT started declining” value in data set [2] (ref 33) was 1 h; in data set [2] (ref 36), 6 h. Also, the “time from which levels in separated plasma decline at RT” value in data set [5] was 6 h.
For the substance glial fibrillary acidic protein [GFAP], the “median recovery after four additional freeze–thaw cycles, other biomarkers” value in data set [4] (GFAP by Simoa N4PE) worked out at 113%. Further, in data set [4] (Simoa N4PE), the “change at the second freeze–thaw cycle” value was “no change”. Also, the “plasma levels at freeze–thaw cycle 4” value in data set [6] is recorded as “remained stable”.
With “Aβ40: endogenous amyloid beta 40 peptide measured in blood as Alzheimer's disease biomarker”, the “decrease of values after two‐week intermittent storage at −20°C” value in data set [3] is reported as “did not”. Also, the “impact of sample freeze–thawing (up to four cycles) on values” in data set [4] is “did not impact”. The entries for the “time from which levels in whole blood at RT started declining” value in data set [2] (ref 33) and in data set [2] (ref 36) were 1 h and 48 h, respectively. For the same substance, the “time from which levels in separated plasma decline at RT” value in data set [5] is 8 h.

Values taken from article PMC9148379 (Alzheimer's & Dementia, 2021).
